Bioassay records from PubChem.
A selection: hits, their analogues and other compounds. The true share with any hit is near 4.1%.
KCNK9 inh: inhibitors of human KCNK9 two-pore domain potassium channel; Q9NPC2; HEK293 KCNK9, FluxOR thallium flux fluorescence; active compounds read low; B-score at 10 µM; 310,000 compounds, 1.2% hits; AID 488922;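 active means ratio B-score over 3 SD below the library mean, with starting fluorescence within 5 SD of its mean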;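 further: negative B-score means less thallium flux so channel inhibition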
Target sequence (Q9NPC2 whole entry, looked up, the tested form may be a part): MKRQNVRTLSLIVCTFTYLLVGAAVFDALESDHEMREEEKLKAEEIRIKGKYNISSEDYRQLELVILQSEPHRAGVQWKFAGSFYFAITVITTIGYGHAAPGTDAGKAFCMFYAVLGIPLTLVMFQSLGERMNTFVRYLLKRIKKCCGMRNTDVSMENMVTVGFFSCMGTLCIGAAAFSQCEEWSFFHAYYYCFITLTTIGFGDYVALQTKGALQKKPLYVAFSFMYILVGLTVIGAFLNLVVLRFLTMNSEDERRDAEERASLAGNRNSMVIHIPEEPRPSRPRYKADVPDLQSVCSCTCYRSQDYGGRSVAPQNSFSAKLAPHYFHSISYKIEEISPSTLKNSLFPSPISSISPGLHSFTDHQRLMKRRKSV
KCNQ1 act: potentiators or activators of human KCNQ1 potassium channel; P51787; CHO-K1 KCNQ1, thallium flux FluxOR fluorescence; active compounds read high; B-score at 10 µM; 310,000 compounds, 0.35% hits;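 active means fluorescence ratio B-score, a plate-corrected score, at least three library SD, with initial intensity B-score within 5 SD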
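Assay system: stable KCNQ1 CHO-K1 line; medium: assay buffer, equal DMSO in all wells; timing: 90 min dye loading and 20 min compound exposure, both at room temperature; technique: kinetic FluxOR thallium fluorescence, 10-s 1-Hz baseline, 110-s post-stimulus read; read-out basis: B score of baseline-normalized fluorescence ratio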
KCC2 mod: modulators of human KCC2 chloride dependent transport; KCC2 cells, thallium flux FluoZin-2 fluorescence; B-score of Tl+ flux slope (higher = more flux/activation; lower = inhibition) at 10 µM; 190,000 compounds, 2.2% hits; AID 1456;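 active means thallium flux slope and its plate-corrected score both differing from the plate sample mean at a set confidence after two filtering rounds, in either direction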;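 further: slope of fluorescence scaled to starting intensity during 10 to 20 s after thallium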
KCNQ1 block: inhibitors of human KCNQ1 potassium channel. P51787. CHO-K1 KCNQ1, FluxOR thallium flux fluorescence; active compounds read high. B-score at 10 µM. 310,000 compounds, 1.3% hits. AID 2642;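 active means compounds whose thallium flux B-score, printed positive for inhibition, exceeds three library SD while starting fluorescence stays within three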;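 further: channel opened by potassium depolarization with thallium stimulus after 20 min compound exposure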
KCNK3 inh: human KCNK3 channel inhibition, primary screen; CHO-KCNK3 thallium flux, FluxOR fluorescence; active compounds read low; B-score at 10 µM; O14649; 340,000 compounds, 0.84% hits; AID 602410;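 active means B-score under library mean minus 4 SD, starting fluorescence ratio at most library mean plus 5 SD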;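 further: more negative B-score means stronger inhibition of thallium flux through KCNK3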
Target sequence (O14649 whole entry, looked up): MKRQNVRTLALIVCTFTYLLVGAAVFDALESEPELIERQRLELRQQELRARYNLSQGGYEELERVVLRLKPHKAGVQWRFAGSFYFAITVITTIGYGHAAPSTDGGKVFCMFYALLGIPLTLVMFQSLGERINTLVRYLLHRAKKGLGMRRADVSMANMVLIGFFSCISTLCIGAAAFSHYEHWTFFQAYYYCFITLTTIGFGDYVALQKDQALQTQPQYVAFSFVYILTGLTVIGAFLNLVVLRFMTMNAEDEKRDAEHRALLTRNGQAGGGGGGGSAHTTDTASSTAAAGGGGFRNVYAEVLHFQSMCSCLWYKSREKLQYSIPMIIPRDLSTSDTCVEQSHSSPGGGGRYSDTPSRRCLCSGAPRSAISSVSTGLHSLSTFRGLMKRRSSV
hERG rescue: shields human hERG channel from block by proarrhythmic agents; 310,000 compounds, 0.51% hits; activation (rescue from dofetilide block), less the hit threshold, % at 10 µM; CHO-hERG, FluxOR thallium flux, dofetilide IC70 present;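 active means activation above the mean of controls blocked by dofetilide plus 5 SD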;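 further: thallium influx through hERG after potassium depolarization seen as dye fluorescence rise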
KCC2 sec1: confirmation of human KCC2 transport modulators; normalised thallium flux (F/F0 slope) at 10 µM; shares compounds with KCC2 mod; 3,700 compounds, 15% hits; AID 1713; HEK293-KCC2, thallium flux, FluoZin2 fluorescence; active compounds read high;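 active means thallium flux slope above the same plate's solvent-only control mean plus 3 SD; inconclusive means the two replicate wells disagree; inactive means no significant difference from solvent-only control wells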
KCC2 bumet counter: thallium flux persisting under bumetanide in KCC2 cells, counter-screen secondary assay; normalized thallium flux at 10 µM; AID 1714; HEK293-KCC2 + bumetanide/ouabain, thallium flux FluoZin2; active compounds read high; 3,700 compounds, 49% hits; shares compounds with KCC2 mod;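 active means thallium entry rate above the same plate's blocked-transporter control wells by more than 3 SD; inconclusive means the two repeat wells disagree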;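 further: raw slope of fluorescence over initial fluorescence between 10 and 20 s after thallium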
KCC2 secondary2: KCC2 (human) modulation, second secondary assay; AID 1715; shares compounds with KCC2 mod; normalized thallium flux at 10 µM; 3,700 compounds, 23% hits; HEK293-KCC2, thallium flux FluoZin2 fluorescence; actives lie on both sides; F/F0 rise rate, 10–20 s post-thallium;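 active means thallium flux slope more than 3 SD above or below the plate's solvent-only control mean, mostly below; inconclusive means the two repeat wells disagreed; inactive means no significant shift from solvent-only controls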
HEK293 Tl flux: counter-screen for KCC2 modulators: effect in parental HEK293 cells. shares compounds with KCC2 mod. thallium flux FluoZin2, ouabain; baseline-ratio fluorescence slope, 10–20 s after thallium. thallium flux rate (normalised fluorescence) at 10 µM. 3,700 compounds, 46% hits. AID 1716;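 active means thallium flux rate significantly above the same plate's solvent-only control wells, beyond their mean plus 3 SD; inconclusive means the two replicate wells gave conflicting results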
KCC2 ouabain: modulates human KCC2 on retest with ouabain; raw Tl+ flux slope (below DMSO = inhibition, above = activation) at 10 µM; HEK293-KCC2, thallium flux FluoZin2 fluorescence; bidirectional: low = inhibitor, high = activator; AID 1717; 3,700 compounds, 48% hits; shares compounds with KCC2 mod;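 active means thallium flux slope beyond 3 SD from same-plate DMSO control mean in most replicates, usually higher, sometimes lower; inconclusive means repeat tests gave conflicting results; inactive means no significant difference from controls in most replicates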;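 further: slope of initial-normalized fluorescence between seconds 10 and 20 after thallium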
HEK293 Tl flux2: counter-screen for KCC2 modulators: effect in parental HEK293 cells; 3,700 compounds, 33% hits; shares compounds with KCC2 mod; thallium flux slope at 10 µM; thallium flux FluoZin-2 fluorescence slope; AID 1718;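 active means thallium flux slope above the same plate's solvent-control mean plus 3 SD in both duplicate wells; inconclusive means duplicate wells that disagreed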;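 further: run without ouabain in cells lacking the KCC2 cotransporter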
Each line names hits and unclear results; the compound was inactive in the other large screens (follow-up assays come after a bar, where shown).

O=C(O)CC(=O)NC12CC3CC(CC(C3)C1)C2	none | KCC2 sec1 inactive | KCC2 bumet counter inactive | KCC2 secondary2 inactive | HEK293 Tl flux inactive | KCC2 ouabain inactive | HEK293 Tl flux2 inconclusive
O=[N+]([O-])c1cc(Cl)c(O)c2ncccc12	KCC2 mod 4.5 | KCC2 sec1 0.013 | KCC2 bumet counter 0.016 | KCC2 secondary2 inactive | HEK293 Tl flux 0.011 | KCC2 ouabain inconclusive | HEK293 Tl flux2 inconclusive
CC(=O)c1c(C)nc(-c2cccc([N+](=O)[O-])c2)n1O	none
CCC(OC(=O)C1=Cc2ccccc2OC1)C(=O)NCc1ccco1 (stereo not drawn)	KCC2 mod -2.8 | KCC2 sec1 inactive | KCC2 bumet counter inactive | KCC2 secondary2 inactive | HEK293 Tl flux inactive | KCC2 ouabain inconclusive | HEK293 Tl flux2 inactive
C/C(=N\NC(=S)NC(C)C)c1ccccc1	KCC2 mod 5.8 | KCC2 sec1 inconclusive | KCC2 bumet counter 0.02 | KCC2 secondary2 inactive | HEK293 Tl flux 0.0095 | KCC2 ouabain 0.046 | HEK293 Tl flux2 inconclusive
S=c1nc(-c2ccccc2)c(-c2ccccc2)n[nH]1	KCC2 mod 6.02 | KCC2 sec1 inactive | KCC2 bumet counter 0.0136 | KCC2 secondary2 inactive | HEK293 Tl flux 0.0164 | KCC2 ouabain inconclusive | HEK293 Tl flux2 0.0204
Cc1cc(C)n(-c2nc(SCC(=O)Nc3nccs3)c3c4c(sc3n2)COC(C)(C)C4)n1	KCC2 mod 4.37 | KCC2 sec1 inactive | KCC2 bumet counter 0.0215 | KCC2 secondary2 inactive | HEK293 Tl flux 0.0186 | KCC2 ouabain 0.0262 | HEK293 Tl flux2 0.0132
O=C(C(=C1NCCN1)n1cncn1)c1ccccc1	none
CCCCCCCN1N=C(C)C(C(=O)c2ccccc2)C1=O (stereo not drawn)	KCC2 mod 3.1 | KCC2 sec1 inactive | KCC2 bumet counter 0.024 | KCC2 secondary2 inconclusive | HEK293 Tl flux 0.014 | KCC2 ouabain 0.03 | HEK293 Tl flux2 0.017
O=C(COc1ccccc1)Nc1nnc(-c2ccc(Cl)s2)o1	none (no result: KCC2 mod) | KCC2 sec1 0.014 | KCC2 bumet counter 0.022 | KCC2 secondary2 inactive | HEK293 Tl flux 0.012 | KCC2 ouabain inactive | HEK293 Tl flux2 0.012
O=C1CCCc2c1cnc1ncnn21	none
CCCn1c(COc2ccc(C(=O)O)cc2)nc2ccccc21	none (no result: KCC2 mod)
Cn1ccsc1=NC(=O)c1ccccc1F	none
Cc1ccc(OCCCn2c(=O)sc3ccccc32)cc1	KCC2 mod 5.8 | KCC2 sec1 inactive | KCC2 bumet counter inactive | KCC2 secondary2 inactive | HEK293 Tl flux inactive | KCC2 ouabain inactive | HEK293 Tl flux2 inconclusive
CCc1cccc(NS(=O)(=O)c2ccc3c(c2)NC(=O)C(C)S3)c1 (stereo not drawn)	none (no result: KCC2 mod)
Cc1ccc(Cn2c(=S)[nH]c3ccc(N4CCOCC4)cc3c2=O)o1	KCC2 mod 14 | KCC2 sec1 inactive | KCC2 bumet counter 0.0098 | KCC2 secondary2 inactive | HEK293 Tl flux inconclusive | KCC2 ouabain inactive | HEK293 Tl flux2 inactive
CC1CCCN(C(=O)CSc2nnc(-c3c[nH]c4ccccc34)o2)C1 (stereo not drawn)	KCC2 mod -3.8 | KCC2 sec1 inactive | KCC2 bumet counter inactive | KCC2 secondary2 inconclusive | HEK293 Tl flux inactive | KCC2 ouabain inconclusive | HEK293 Tl flux2 inactive
CCOC(=O)c1ccccc1NC1OC(=O)c2ccccc21 (stereo not drawn)	KCC2 mod -3.9 | KCC2 sec1 inconclusive | KCC2 bumet counter inactive | KCC2 secondary2 inactive | HEK293 Tl flux inconclusive | KCC2 ouabain inactive | HEK293 Tl flux2 inconclusive
COc1ccc(/C(O)=C/C(=O)C(=O)NNC(=O)c2ccccc2)cc1	none (no result: KCC2 mod)
Cc1cc(C)c(C(=O)N2CCCC(Nc3ccc(F)cc3)C2)o1 (stereo not drawn)	none (no result: KCC2 mod)
O=c1c2cc(Cl)ccc2[nH]c(=S)n1Cc1ccccn1	KCC2 mod 9.9 | KCC2 sec1 inactive | KCC2 bumet counter 0.067 | KCC2 secondary2 0.047 | HEK293 Tl flux 0.036 | KCC2 ouabain 0.054 | HEK293 Tl flux2 0.034
COCc1cc(N2CCOCC2)nc(-c2ccccc2)n1	none
Cc1ccc(-c2c[nH]c(=S)n2-c2ccccc2)cc1	KCC2 mod 7.28 | KCC2 sec1 inactive | KCC2 bumet counter 0.0226 | KCC2 secondary2 inactive | HEK293 Tl flux inconclusive | KCC2 ouabain inconclusive | HEK293 Tl flux2 inconclusive
COCC(=O)Nc1ccccc1-c1ccccc1	none
COC(=O)C1CCN(S(=O)(=O)c2cn(C)c(=O)n(C)c2=O)CC1	KCC2 mod -3.4 | KCC2 sec1 inactive | KCC2 bumet counter inconclusive | KCC2 secondary2 inactive | HEK293 Tl flux inactive | KCC2 ouabain inactive | HEK293 Tl flux2 inactive
COc1ccccc1NC(=O)CN1C(=O)NC(CC(C)C)C1=O (stereo not drawn)	KCC2 mod -5 | KCC2 sec1 inactive | KCC2 bumet counter inactive | KCC2 secondary2 inactive | HEK293 Tl flux inactive | KCC2 ouabain inactive | HEK293 Tl flux2 inactive
CCOC(=O)Cc1nnc(NC(=O)C(CC)Sc2nnc3c4ccccc4n(C)c3n2)s1 (stereo not drawn)	none
O=C(NCC1CCCO1)c1cccc(S(=O)(=O)Nc2cccc(C(F)(F)F)c2)c1 (stereo not drawn)	none (no result: KCNK9 inh, KCNQ1 act, KCC2 mod, KCNQ1 block, hERG rescue)
O=C(NC(=S)Nc1cc(Cl)ccc1O)c1cccc(Br)c1	KCC2 mod 6.52 | KCC2 sec1 inactive | KCC2 bumet counter 0.0309 | KCC2 secondary2 inactive | HEK293 Tl flux 0.0137 | KCC2 ouabain 0.0271 | HEK293 Tl flux2 0.0177
COc1ccc2[nH]c(=O)c(CN(CCc3ccccc3)C(C)=O)cc2c1	none (no result: KCC2 mod)
O=C(N/N=C/c1cccnc1)c1cc2c(ccc3ccccc32)o1	none (no result: KCC2 mod)
Cc1ccc(S(=O)(=O)NC(Cc2ccc(Cl)cc2)C(=O)O)cc1 (stereo not drawn)	none (no result: KCC2 mod)
